ChEMBL document CHEMBL2034880, “Synthesis and biological evaluation of pyrimidine-based dual inhibitors of human epidermal growth factor receptor 1 (HER-1) and HER-2 tyrosine kinases” (J Med Chem, 2012)
Blank lines part the entries; values can stand above or below the compound they belong to.

Columns and labels:
[1] = Half life in rat liver microsomes at 5 uM
A-431 = experiment: Cytotoxicity against human A431 cells overexpressing HER-1 gene after 72 hrs by SRB assay; type: functional, cell-based; conditions: A-431, 72 h
Procedure, shortened: (§1)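 A431 and SK-Br3 cells grown in DMEM (4.5 g/L glucose, 1.5 g/L sodium bicarbonate) with 10% FBS at 37 °C, humidified 5% CO2. Proliferation/growth inhibition IC50 values are means of three independent experiments, each run in duplicate.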

SK-BR-3 = experiment: Cytotoxicity against human SKBR3 cells overexpressing HER-2 gene after 72 hrs by SRB assay; type: functional, cell-based; conditions: SK-BR-3, 72 h; procedure, shortened: as §1
[2] = Half life in mouse liver microsomes at 5 uM
[3] = Half life in dog liver microsomes at 5 uM
[4] = Half life in human liver microsomes at 5 uM
[5] = Half life in Sprague-Dawley rat at 5 mg/kg, po; type: ADME, organism-based; design: dose 5 mg/kg, route oral; conditions: in vivo
Procedure, shortened: (§2)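 Male ICR mice (27 5 g) and male Sprague-Dawley rats (250 10 g), n = 3 per route. Single oral gavage dose (mice 10 mg/kg, rats 5 mg/kg) and tail-vein iv dose (mice 2 mg/kg, rats 1 mg/kg). Compound given as HCl salt in 30% PEG400 and 5% ethanol in distilled water. Jugular blood drawn at set times over at least 24 h into heparin. Plasma level measured by LC/MS/MS after acetonitrile protein precipitation.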

[6] = AUC (0 to last) in Sprague-Dawley rat at 5 mg/kg, po; type: ADME, organism-based; design: dose 5 mg/kg, route oral, time 0 - last; conditions: plasma; procedure, shortened: as §2
[7] = Cmax in ICR mouse at 10 mg/kg, po; type: ADME, organism-based; design: dose 10 mg/kg, route oral; conditions: in vivo; procedure, shortened: as §2
[8] = Cmax in Sprague-Dawley rat at 5 mg/kg, po; type: ADME, organism-based; design: dose 5 mg/kg, route oral; conditions: in vivo; procedure, shortened: as §2
[9] = AUC (0 to last) in ICR mouse at 10 mg/kg, po; type: ADME, organism-based; design: time 0 - last, dose 10 mg/kg, route oral; conditions: plasma; procedure, shortened: as §2
[10] = Oral bioavailability in ICR mouse at 10 mg/kg; type: ADME, organism-based; conditions: in vivo; procedure, shortened: as §2
[11] = Oral bioavailability in Sprague-Dawley rat at 5 mg/kg; type: ADME, organism-based; conditions: in vivo; procedure, shortened: as §2
[12] = Half life in ICR mouse at 10 mg/kg, po; type: ADME, organism-based; design: dose 10 mg/kg, route oral; conditions: in vivo; procedure, shortened: as §2
[13] = biological target: Tyrosine-protein kinase ABL1 (Homo sapiens, UniProt P00519); experiment: Inhibition of Abl at 3 uM
[14] = biological target: Tyrosine-protein kinase Blk (Homo sapiens) (UniProt P51451); experiment: Inhibition of Blk at 3 uM
[15] = biological target: Platelet-derived growth factor receptor beta (Homo sapiens, UniProt P09619); conditions: 3 uM
[16] = biological target: Serine/threonine-protein kinase pim-1 (Homo sapiens, UniProt P11309); conditions: 3 uM
[17] = biological target: Hepatocyte growth factor receptor (Homo sapiens, UniProt P08581); experiment: Inhibition of MET at 3 uM
[18] = biological target: Fibroblast growth factor receptor 1 (Homo sapiens, UniProt P11362); conditions: 3 uM
Focal adhesion kinase 1 = Focal adhesion kinase 1 (Homo sapiens, UniProt Q05397); conditions: 3 uM
[19] = biological target: Mast/stem cell growth factor receptor Kit (Homo sapiens, UniProt P10721); conditions: 3 uM
[20] = biological target: 5'-AMP-activated protein kinase catalytic subunit alpha-1 (Homo sapiens, UniProt Q13131); conditions: 3 uM
[21] = biological target: Receptor-type tyrosine-protein kinase FLT3 (Homo sapiens) (UniProt P36888); conditions: 3 uM
[22] = biological target: Serine/threonine-protein kinase STK11 (Homo sapiens) (UniProt Q15831); conditions: 3 uM
[23] = biological target: T1, Receptor tyrosine-protein kinase erbB-2 (Homo sapiens, UniProt P04626); conditions: SK-BR-3, 1 uM
[24] = biological target: Vascular endothelial growth factor receptor 1 (Homo sapiens, UniProt P17948); experiment: Inhibition of Flt1 at 3 uM
[25] = biological target: Platelet-derived growth factor receptor alpha (Homo sapiens, UniProt P16234); conditions: 3 uM
[26] = biological target: Insulin-like growth factor 1 receptor (Homo sapiens, UniProt P08069); conditions: 3 uM
[27] = biological target: T1, Receptor tyrosine-protein kinase erbB-2; conditions: SK-BR-3, 1 uM; remark: listed apart in the source
[28] = biological target: Dual specificity mitogen-activated protein kinase kinase 1 (Homo sapiens, UniProt Q02750); conditions: 3 uM
[29] = biological target: Aurora kinase A (Homo sapiens) (UniProt O14965); experiment: Inhibition of Aurora A at 3 uM
[30] = biological target: Cyclin-dependent kinase 1/cyclin B1 (Homo sapiens) (UniProt P06493+P14635); conditions: 3 uM
[31] = biological target: Tyrosine-protein kinase SYK (Homo sapiens, UniProt P43405); experiment: Inhibition of Syk at 3 uM
Insulin receptor = Insulin receptor (Homo sapiens, UniProt P06213); conditions: 3 uM
[32] = biological target: Tyrosine-protein kinase JAK2 (Homo sapiens, UniProt O60674); conditions: 3 uM

T1 sequence (P04626 whole entry): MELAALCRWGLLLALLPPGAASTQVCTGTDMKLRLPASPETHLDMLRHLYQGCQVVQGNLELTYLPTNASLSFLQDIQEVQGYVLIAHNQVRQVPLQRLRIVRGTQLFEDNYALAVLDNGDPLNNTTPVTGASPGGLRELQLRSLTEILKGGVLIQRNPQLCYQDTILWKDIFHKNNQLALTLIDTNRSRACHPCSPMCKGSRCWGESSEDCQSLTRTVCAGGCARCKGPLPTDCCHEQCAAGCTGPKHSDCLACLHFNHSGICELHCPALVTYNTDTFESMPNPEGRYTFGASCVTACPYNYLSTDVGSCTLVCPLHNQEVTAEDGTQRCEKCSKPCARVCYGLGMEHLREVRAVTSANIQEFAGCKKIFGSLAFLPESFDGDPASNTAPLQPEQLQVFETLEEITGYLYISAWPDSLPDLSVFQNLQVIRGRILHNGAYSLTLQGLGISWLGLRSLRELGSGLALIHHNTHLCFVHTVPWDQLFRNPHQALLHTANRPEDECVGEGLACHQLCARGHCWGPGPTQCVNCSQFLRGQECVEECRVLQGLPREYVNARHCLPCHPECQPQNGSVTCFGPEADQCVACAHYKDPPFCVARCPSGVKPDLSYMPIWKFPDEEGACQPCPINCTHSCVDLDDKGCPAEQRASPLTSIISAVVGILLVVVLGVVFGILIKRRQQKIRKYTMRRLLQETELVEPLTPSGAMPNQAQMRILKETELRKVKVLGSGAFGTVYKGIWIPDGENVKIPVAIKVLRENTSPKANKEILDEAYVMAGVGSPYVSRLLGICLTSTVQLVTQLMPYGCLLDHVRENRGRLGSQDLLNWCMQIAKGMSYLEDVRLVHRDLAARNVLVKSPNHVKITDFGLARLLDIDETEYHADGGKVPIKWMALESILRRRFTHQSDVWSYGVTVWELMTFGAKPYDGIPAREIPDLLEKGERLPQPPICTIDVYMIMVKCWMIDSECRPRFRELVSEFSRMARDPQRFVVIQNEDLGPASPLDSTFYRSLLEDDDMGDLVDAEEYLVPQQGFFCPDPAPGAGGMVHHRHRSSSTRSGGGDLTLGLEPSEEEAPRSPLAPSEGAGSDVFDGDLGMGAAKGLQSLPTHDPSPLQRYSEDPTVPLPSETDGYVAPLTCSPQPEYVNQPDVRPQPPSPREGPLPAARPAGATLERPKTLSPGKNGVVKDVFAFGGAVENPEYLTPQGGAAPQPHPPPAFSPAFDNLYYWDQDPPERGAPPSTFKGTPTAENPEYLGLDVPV
Sequence of Receptor-type tyrosine-protein kinase FLT3 (Homo sapiens) (P36888 whole entry): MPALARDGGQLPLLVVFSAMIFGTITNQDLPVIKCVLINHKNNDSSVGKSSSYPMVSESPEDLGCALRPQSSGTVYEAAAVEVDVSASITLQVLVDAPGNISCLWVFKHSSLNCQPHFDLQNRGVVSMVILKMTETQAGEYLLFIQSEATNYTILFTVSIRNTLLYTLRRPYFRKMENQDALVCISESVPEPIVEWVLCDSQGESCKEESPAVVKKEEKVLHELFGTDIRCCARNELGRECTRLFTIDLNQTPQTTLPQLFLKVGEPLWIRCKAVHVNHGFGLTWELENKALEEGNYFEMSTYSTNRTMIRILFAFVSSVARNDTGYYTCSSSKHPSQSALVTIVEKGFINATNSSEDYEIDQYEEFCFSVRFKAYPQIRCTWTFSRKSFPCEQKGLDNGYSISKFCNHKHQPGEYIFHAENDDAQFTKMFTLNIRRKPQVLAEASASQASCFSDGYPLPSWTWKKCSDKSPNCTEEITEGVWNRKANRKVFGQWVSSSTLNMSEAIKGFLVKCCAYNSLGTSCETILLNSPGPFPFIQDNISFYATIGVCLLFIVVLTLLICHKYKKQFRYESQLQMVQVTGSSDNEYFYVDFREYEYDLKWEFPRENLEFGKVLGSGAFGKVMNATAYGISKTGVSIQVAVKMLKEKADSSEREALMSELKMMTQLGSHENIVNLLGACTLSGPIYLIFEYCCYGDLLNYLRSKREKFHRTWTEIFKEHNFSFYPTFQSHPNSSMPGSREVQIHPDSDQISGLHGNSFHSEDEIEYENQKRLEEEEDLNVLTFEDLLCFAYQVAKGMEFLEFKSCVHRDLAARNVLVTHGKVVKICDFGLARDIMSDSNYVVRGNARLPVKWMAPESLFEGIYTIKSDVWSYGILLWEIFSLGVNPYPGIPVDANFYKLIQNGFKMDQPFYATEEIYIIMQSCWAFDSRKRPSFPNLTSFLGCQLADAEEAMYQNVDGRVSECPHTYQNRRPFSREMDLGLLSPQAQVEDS
Sequence of Hepatocyte growth factor receptor (P08581 whole entry): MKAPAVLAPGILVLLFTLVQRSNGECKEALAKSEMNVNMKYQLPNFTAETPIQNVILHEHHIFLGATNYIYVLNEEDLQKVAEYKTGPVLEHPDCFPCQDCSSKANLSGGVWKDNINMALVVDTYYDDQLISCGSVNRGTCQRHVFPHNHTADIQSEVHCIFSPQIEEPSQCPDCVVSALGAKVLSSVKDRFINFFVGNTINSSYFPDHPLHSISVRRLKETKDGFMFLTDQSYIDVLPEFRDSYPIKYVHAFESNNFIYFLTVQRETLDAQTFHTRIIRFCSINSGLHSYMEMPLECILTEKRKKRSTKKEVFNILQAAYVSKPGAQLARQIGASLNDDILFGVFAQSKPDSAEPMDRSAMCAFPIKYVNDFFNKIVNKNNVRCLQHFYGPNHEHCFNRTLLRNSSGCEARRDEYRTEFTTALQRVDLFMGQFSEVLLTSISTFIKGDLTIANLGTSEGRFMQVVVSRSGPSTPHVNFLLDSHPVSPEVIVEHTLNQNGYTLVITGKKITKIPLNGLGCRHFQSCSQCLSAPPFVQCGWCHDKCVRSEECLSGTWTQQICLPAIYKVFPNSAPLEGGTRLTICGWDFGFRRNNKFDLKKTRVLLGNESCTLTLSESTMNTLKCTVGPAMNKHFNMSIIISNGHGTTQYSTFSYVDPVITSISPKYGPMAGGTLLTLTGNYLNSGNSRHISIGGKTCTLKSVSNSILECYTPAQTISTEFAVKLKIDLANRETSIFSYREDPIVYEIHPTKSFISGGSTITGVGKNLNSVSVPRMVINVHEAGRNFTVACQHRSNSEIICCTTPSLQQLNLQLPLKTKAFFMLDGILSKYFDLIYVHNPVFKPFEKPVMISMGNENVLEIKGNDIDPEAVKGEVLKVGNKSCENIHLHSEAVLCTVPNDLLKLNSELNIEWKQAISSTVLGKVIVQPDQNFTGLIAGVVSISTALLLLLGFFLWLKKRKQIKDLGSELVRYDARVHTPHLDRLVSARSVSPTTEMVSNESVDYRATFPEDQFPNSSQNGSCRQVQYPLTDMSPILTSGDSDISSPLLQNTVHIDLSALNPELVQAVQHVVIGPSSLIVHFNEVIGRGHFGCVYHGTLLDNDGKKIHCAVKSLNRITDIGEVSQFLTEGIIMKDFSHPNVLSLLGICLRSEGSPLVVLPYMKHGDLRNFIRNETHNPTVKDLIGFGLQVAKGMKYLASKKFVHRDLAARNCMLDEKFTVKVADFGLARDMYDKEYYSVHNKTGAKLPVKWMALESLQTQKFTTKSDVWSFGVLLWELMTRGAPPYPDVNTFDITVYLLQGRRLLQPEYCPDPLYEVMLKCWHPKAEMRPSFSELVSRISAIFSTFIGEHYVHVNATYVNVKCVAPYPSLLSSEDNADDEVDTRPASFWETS
Sequence of Tyrosine-protein kinase ABL1 (P00519 whole entry): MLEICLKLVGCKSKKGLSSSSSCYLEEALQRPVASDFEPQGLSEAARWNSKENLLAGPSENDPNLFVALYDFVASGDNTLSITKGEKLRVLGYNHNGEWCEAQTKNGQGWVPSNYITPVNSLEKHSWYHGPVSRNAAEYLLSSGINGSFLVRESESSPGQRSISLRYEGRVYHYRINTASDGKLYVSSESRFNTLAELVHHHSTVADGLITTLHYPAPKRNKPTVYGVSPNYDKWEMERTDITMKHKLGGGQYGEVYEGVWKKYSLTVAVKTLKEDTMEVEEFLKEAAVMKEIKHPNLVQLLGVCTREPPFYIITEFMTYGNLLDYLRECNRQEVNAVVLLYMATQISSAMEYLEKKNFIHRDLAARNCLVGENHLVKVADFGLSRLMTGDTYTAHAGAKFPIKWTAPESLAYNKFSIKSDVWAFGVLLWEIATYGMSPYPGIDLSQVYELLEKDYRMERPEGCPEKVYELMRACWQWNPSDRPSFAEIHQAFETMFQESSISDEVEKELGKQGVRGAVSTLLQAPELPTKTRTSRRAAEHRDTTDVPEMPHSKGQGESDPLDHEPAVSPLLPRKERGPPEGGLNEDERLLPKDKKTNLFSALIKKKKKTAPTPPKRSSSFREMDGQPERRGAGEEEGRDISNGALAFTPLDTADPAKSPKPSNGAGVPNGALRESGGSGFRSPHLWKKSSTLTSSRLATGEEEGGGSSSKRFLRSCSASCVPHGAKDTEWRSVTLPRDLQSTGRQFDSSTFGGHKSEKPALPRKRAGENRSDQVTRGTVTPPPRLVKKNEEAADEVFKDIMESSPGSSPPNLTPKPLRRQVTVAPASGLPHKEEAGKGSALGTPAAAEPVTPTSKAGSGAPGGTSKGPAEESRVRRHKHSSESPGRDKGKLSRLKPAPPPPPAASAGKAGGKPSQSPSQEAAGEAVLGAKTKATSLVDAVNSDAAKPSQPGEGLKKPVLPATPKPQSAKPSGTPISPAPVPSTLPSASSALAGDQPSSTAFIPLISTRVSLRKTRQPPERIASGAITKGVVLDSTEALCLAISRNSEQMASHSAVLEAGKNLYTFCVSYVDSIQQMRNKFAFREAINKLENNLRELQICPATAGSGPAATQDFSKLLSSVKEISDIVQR
Sequence of Serine/threonine-protein kinase pim-1 (P11309 whole entry, looked up): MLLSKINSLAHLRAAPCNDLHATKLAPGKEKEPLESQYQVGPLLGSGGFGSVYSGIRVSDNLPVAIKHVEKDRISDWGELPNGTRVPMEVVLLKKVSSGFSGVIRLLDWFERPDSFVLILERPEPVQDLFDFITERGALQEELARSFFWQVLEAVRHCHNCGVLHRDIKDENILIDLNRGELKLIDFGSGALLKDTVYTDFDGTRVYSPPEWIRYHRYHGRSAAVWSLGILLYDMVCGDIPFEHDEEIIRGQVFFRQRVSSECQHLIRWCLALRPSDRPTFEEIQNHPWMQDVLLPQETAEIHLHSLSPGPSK

SMILES: C=CC(=O)NCc1coc(-c2c(N)ncnc2Nc2ccc(Oc3ccc(Cl)cc3Cl)c(Cl)c2)n1
IC50 (A-431): 105 nM
IC50 (SK-BR-3): 6.5 nM

SMILES: C=CC(=O)NCc1cc(-c2cncnc2Nc2ccc(OCc3ccccn3)c(Cl)c2)on1
IC50 (A-431): 2.2 nM
IC50 (SK-BR-3): 122 nM

SMILES: C=CC(=O)NCc1coc(-c2c(N)ncnc2Nc2ccc(Oc3cccc(Cl)c3Cl)c(Cl)c2)n1
IC50 (A-431): 113 nM
IC50 (SK-BR-3): 18.2 nM

SMILES: C=CC(=O)NCc1coc(-c2cncnc2Nc2ccc(OCc3ccccn3)c(Cl)c2)n1
IC50 (A-431): 105 nM
IC50 (SK-BR-3): 9.7 nM

SMILES: C=CC(=O)NCCNC(=O)c1c(N)ncnc1Nc1ccc(OCc2ccccn2)c(Cl)c1
IC50 (A-431): > 1000 nM
IC50 (SK-BR-3): > 1000 nM

SMILES: C=CC(=O)NCc1coc(-c2c(N)ncnc2Nc2ccc(OCc3ccccn3)c(F)c2)n1
half-life at 5 µM ([1]; liver microsomes): 16 min
IC50 (A-431): 63 nM
IC50 (SK-BR-3): 6.1 nM
half-life at 5 µM ([2]; liver microsomes): 9 min
half-life at 5 µM ([3]; liver microsomes): 44 min
half-life at 5 µM ([4]; liver microsomes): 27 min

SMILES: C=CC(=O)Nc1cccc(-c2cncnc2Nc2ccc(OCc3ccccn3)c(Cl)c2)c1
IC50 (A-431): 593 nM
IC50 (SK-BR-3): 6.1 nM

SMILES: C=CC(=O)NCc1coc(-c2c(N)ncnc2Nc2ccc(Oc3ccccc3F)c(Cl)c2)n1
IC50 (A-431): 29 nM
IC50 (SK-BR-3): 4.7 nM

SMILES: C=CC(=O)NCc1coc(-c2c(N)ncnc2Nc2ccc(Oc3ccc(C)nc3)c(Cl)c2)n1
IC50 (A-431): 68 nM
IC50 (SK-BR-3): 6.1 nM

SMILES: C=CC(=O)NCc1coc(-c2c(N)ncnc2Nc2ccc(Cl)c(Cl)c2F)n1
half-life at 5 µM ([1]; liver microsomes): > 100 min
IC50 (A-431): 282 nM
IC50 (SK-BR-3): 92.6 nM
half-life at 5 µM ([2]; liver microsomes): 74 min
half-life at 5 µM ([3]; liver microsomes): > 100 min
half-life at 5 µM ([4]; liver microsomes): > 100 min

SMILES: C=CC(=O)NCC#Cc1cncnc1Nc1ccc(OCc2ccccn2)c(Cl)c1
IC50 (A-431): > 1000 nM
IC50 (SK-BR-3): > 1000 nM

Now from value to compound, other results behind:

half-life at 5 µM ([1]; liver microsomes): 51 min
half-life at 5 µM ([2]; liver microsomes): 57 min
half-life at 5 µM ([3]; liver microsomes): > 100 min
half-life at 5 µM ([4]; liver microsomes): 96 min
SMILES: C=CC(=O)NCc1coc(-c2c(N)ncnc2Nc2ccc(Oc3cc(Cl)ccc3Cl)c(Cl)c2)n1
IC50 (A-431): 184 nM
IC50 (SK-BR-3): 1.9 nM

half-life at 5 µM ([1]; liver microsomes): 24 min
half-life at 5 µM ([2]; liver microsomes): 9 min
half-life at 5 µM ([3]; liver microsomes): 9 min
half-life at 5 µM ([4]; liver microsomes): 16 min
SMILES: C=CC(=O)NCc1coc(-c2c(N)ncnc2Nc2ccc(F)c(Cl)c2)n1
IC50 (A-431): 52 nM
IC50 (SK-BR-3): 34.1 nM

half-life [5]: 194 min
AUC(0-t) [6]: 440 ng·h/mL
Cmax [7]: 282 ng/mL
Cmax [8]: 189 ng/mL
AUC(0-t) [9]: 455 ng·h/mL
bioavailability [10]: 21.6%
bioavailability [11]: 21.9%
half-life [12]: 1660 min
SMILES: C=CC(=O)NCc1coc(-c2c(N)ncnc2Nc2ccc(OCc3ccccn3)c(Cl)c2)n1.Cl

half-life at 5 µM ([1]; microsomes): 17 min
half-life at 5 µM ([2]; microsomes): 43 min
half-life at 5 µM ([3]; microsomes): 41 min
half-life at 5 µM ([4]; microsomes): 39 min
SMILES: C=CC(=O)NCc1coc(-c2c(N)ncnc2Nc2ccc(Oc3ccc(C)nc3)c(C)c2)n1
IC50 (A-431): 64 nM
IC50 (SK-BR-3): 1.1 nM

half-life at 5 µM ([1]; liver microsomes): 54 min
half-life at 5 µM ([2]; liver microsomes): > 100 min
half-life at 5 µM ([3]; liver microsomes): > 100 min
half-life at 5 µM ([4]; liver microsomes): > 100 min
SMILES: C=CC(=O)NCc1coc(-c2c(N)ncnc2Nc2ccc(Oc3cccc(F)c3)c(Cl)c2)n1
IC50 (A-431): 75 nM
IC50 (SK-BR-3): 0.5 nM

half-life at 5 µM ([1]; liver microsomes): 59 min
half-life at 5 µM ([2]; liver microsomes): 48 min
half-life at 5 µM ([3]; liver microsomes): > 100 min
half-life at 5 µM ([4]; liver microsomes): > 100 min
SMILES: C=CC(=O)NCc1coc(-c2c(N)ncnc2Nc2ccc(Oc3ccccc3)c(Cl)c2)n1
IC50 (A-431): 60 nM
IC50 (SK-BR-3): 3.1 nM

half-life at 5 µM ([1]; liver microsomes): 16 min
half-life at 5 µM ([2]; liver microsomes): 15 min
half-life at 5 µM ([3]; liver microsomes): 24 min
half-life at 5 µM ([4]; liver microsomes): 39 min
SMILES: C=CC(=O)NCc1coc(-c2c(N)ncnc2Nc2ccc(Oc3ccccn3)c(Cl)c2)n1
IC50 (A-431): 36 nM
IC50 (SK-BR-3): 1.7 nM

half-life at 5 µM ([1]; microsomes): 25 min
half-life at 5 µM ([2]; microsomes): 39 min
half-life at 5 µM ([3]; microsomes): 51 min
half-life at 5 µM ([4]; microsomes): > 100 min
SMILES: C=CC(=O)NCc1coc(-c2c(N)ncnc2Nc2ccc(Oc3ccnn3C)c(Cl)c2)n1
IC50 (A-431): 66 nM
IC50 (SK-BR-3): 4 nM

half-life at 5 µM ([1]; liver microsomes): 29 min
half-life at 5 µM ([3]; liver microsomes): > 100 min
half-life at 5 µM ([4]; liver microsomes): 45 min
SMILES: C=CC(=O)NCc1coc(-c2c(N)ncnc2Nc2ccc(OCc3cccc(F)c3)c(Cl)c2)n1
IC50 (A-431): 59 nM
IC50 (SK-BR-3): 3.9 nM

half-life at 5 µM ([1]; liver microsomes): 66 min
half-life at 5 µM ([2]; liver microsomes): > 100 min
half-life at 5 µM ([3]; liver microsomes): > 100 min
half-life at 5 µM ([4]; liver microsomes): > 100 min
SMILES: C=CC(=O)NCc1coc(-c2c(N)ncnc2Nc2ccc(Oc3ccc(F)cc3)c(Cl)c2)n1
IC50 (A-431): 39 nM
IC50 (SK-BR-3): 6 nM

half-life at 5 µM ([1]; liver microsomes): 9 min
half-life at 5 µM ([2]; liver microsomes): 18 min
half-life at 5 µM ([3]; liver microsomes): 39 min
half-life at 5 µM ([4]; liver microsomes): 15 min
SMILES: C=CC(=O)NCc1coc(-c2c(N)ncnc2Nc2ccc(Oc3cccnc3)c(Cl)c2)n1
IC50 (A-431): 68 nM
IC50 (SK-BR-3): 2.4 nM

half-life at 5 µM ([1]; microsomes): > 100 min
half-life at 5 µM ([2]; microsomes): > 100 min
half-life at 5 µM ([3]; microsomes): > 100 min
half-life at 5 µM ([4]; microsomes): > 100 min
SMILES: C=CC(=O)NCc1coc(-c2c(N)ncnc2Nc2ccc(Oc3cc(C(F)(F)F)nn3C)c(Cl)c2)n1
IC50 (A-431): 65 nM
IC50 (SK-BR-3): 3.3 nM

inhibition [13]: 15%
inhibition [14]: 77%
inhibition [15]: 0%
inhibition [16]: 2%
inhibition [17]: 13%
inhibition [18]: 0%
inhibition (Focal adhesion kinase 1): 0%
inhibition [19]: 0%
inhibition [20]: 0%
inhibition [21]: 0%
inhibition [22]: 0%
inhibition [23]: 87.5%
inhibition [24]: 15%
inhibition [25]: 0%
inhibition [26]: 0%
inhibition [27]: 68.2%
inhibition [28]: 14%
inhibition [29]: 42%
inhibition [30]: 0%
inhibition [31]: 15%
inhibition (Insulin receptor): 0%
inhibition [32]: 0%
SMILES: C=CC(=O)NCc1coc(-c2c(N)ncnc2Nc2ccc(OCc3ccccn3)c(Cl)c2)n1
